The values that follow come from ChEMBL document CHEMBL2163323, “Characterization and solubilization of pyrrole-imidazole polyamide aggregates” (J Med Chem, 2012).

For data set [1], the system named is Plasma. As to the kind of experiment: Drug uptake in C57Bl/6 mouse plasma at 120 nmol, ip in 1 % DMSO/80 mM HPbeta-CD/PBS vehicle measured after 24 hrs. Format: ADME, organism-based. The settings on record: in vivo. In outline:
(§1)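 C57bl/6 mice, 8–12 weeks old, received an IP injection of 200 μL PBS containing 120 nmol compound in the stated vehicle. Under isoflurane, blood was drawn retro-orbitally at three time points. Plasma from four mice was pooled (5 μL each), precipitated with methanol, spiked with Boc-Py-OMe as internal control, and quantified by HPLC at 310 nm against a standard curve.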

Data set [2] in a line: Plasma concentration of compound in C57Bl/6 mouse at 120 nmol, ip in 1 % DMSO/80 mM HPbeta-CD/PBS vehicle measured after 1.5 hrs. Format: ADME, organism-based. In outline: as §1
Data set [3] can be described thus: Solubility of the compound in 0.1 % DMSO/PBS solution at 4 uM after 2 hrs by HPLC analysis in presence of 35 mM dextrose. Format: physicochemical. The settings on record: buffer. In outline:
(§2)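 The 4 mM DMSO stock was diluted 1000× into PBS containing 35 mM dextrose, 5 mM γCD, 50 mM HpβCD or 6 mg/mL hypromellose. Samples were sonicated 20 min at 25 °C, equilibrated 2 h at room temperature and centrifuged. The soluble fraction was measured by HPLC peak area at 310 nm against a standard curve. Values are SD of ≥3 independent measurements.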

Data set [4] can be described thus: Solubility of the compound in 0.1 % DMSO/PBS solution at 4 uM after 2 hrs by HPLC analysis in presence of 5 mM gamma-cyclodextrin. Format: physicochemical. Conditions: buffer; call rule not given here. An outline of the steps:
as §2

Data set [5] is described as follows: Solubility of the compound in 0.1 % DMSO/PBS solution at 4 uM after 2 hrs by HPLC analysis in presence of 6 mg/ml hypromellose. Format: physicochemical. Conditions: buffer. In outline:
as §2

Data set [6] in a line: Solubility of the compound in 0.1 % DMSO/PBS solution at 4 uM after 2 hrs by HPLC analysis in presence of 50 mM 2-hydroxypropyl-beta-cyclodextrin. Format: physicochemical. The settings on record: buffer. An outline of the steps: as §2
A short description of data set [7]: Solubility of the compound in 0.1 % DMSO/PBS solution at 4 uM after 2 hrs by HPLC analysis. Format: physicochemical. The settings on record: buffer. An outline of the steps:
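A 4 mM DMSO stock was diluted 1000× into PBS, vortexed, sonicated 20 min at 25 °C and equilibrated 2 h at room temperature. After centrifugation for 20 min, the supernatant was analysed by HPLC at 310 nm against a standard curve. Maximum concentration was estimated from quantitation of the stock in 0.1% DMSO/water. Values are SD of ≥3 independent measurements.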

Data set [8] in a line: Solubility of the compound in 0.1 % DMSO/PBS solution assessed as radius of the aggregate particle at 4 uM measured over 10 mins by dynamic light scattering method. Format: physicochemical. The settings on record: buffer. An outline of the steps: (§3)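 DMSO stocks (1, 4, 10 mM) were centrifuged, then diluted 1000× into PBS (final 0.1% DMSO). Dynamic light scattering used a 659 nm laser at a 90° angle and 25 °C, with 10–15 s acquisitions over 10 min. Radius came from a cumulant fit of averaged autocorrelation functions at the lowest concentration giving 3× buffer signal. Values are SD of ≥3 independent measurements.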

The nature of data set [9]: Plasma concentration of compound in C57Bl/6 mouse at 120 nmol, ip in 20 % DMSO/PBS vehicle measured after 1.5 hrs. Format: ADME, organism-based. In outline: as §1
The subject of data set [10] is Plasma. As to the kind of experiment: Drug uptake in C57Bl/6 mouse plasma at 120 nmol, ip in 20 % DMSO/PBS vehicle measured after 24 hrs. Format: ADME, organism-based. Conditions: in vivo. In outline: as §1
Data set [11] in a line: Solubility of the compound in 0.1 % DMSO/PBS solution assessed as radius of the aggregate particle at 1 uM measured over 10 mins by dynamic light scattering method. The settings on record: buffer. Format: physicochemical. In outline: as §3
Data set [12] deals with A549. As to the kind of experiment: Drug uptake in human A549 cells incubated with mouse plasma isolated 4.5 hr post administration with compound measured after 16 hrs by confocal microscopy. Format: ADME, cell-based. In outline:
(§4)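 A549 cells were seeded at 100k cells/mL in F-12K/10% FBS and allowed to adhere for 18 h at 37 °C in 5% CO2. Medium was replaced with 200 μL fresh medium plus 20 μL plasma. The plasma came from mice given 120 nmol IP in 20% DMSO/80 mM HpβCD/PBS. After 16 h, live cells were imaged by confocal microscopy (63× oil objective, fluorescein filters).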

Data set [13] can be described thus: Solubility of the compound in 20 % DMSO/PBS. Format: physicochemical. Conditions: buffer.
For data set [14], the system named is A549. The data set is described as follows: Drug uptake in human A549 cells incubated with mouse plasma isolated 1.5 hr post administration with compound measured after 16 hrs by confocal microscopy. Format: ADME, cell-based. An outline of the steps:
as §4

The structures appear in SMILES notation.

Take `CN(CCCNC(=O)c1cccc(C(=O)O)c1)CCCNC(=O)c1cc(NC(=O)c2cc(NC(=O)c3cc(NC(=O)c4cc(NC(=O)[C@H](N)CCNC(=O)c5cc(NC(=O)c6cc(NC(=O)c7nc(NC(=O)c8nccn8C)cn7C)cn6C)cn5C)cn4C)cn3C)cn2C)cn1C`: the Drug uptake entry in the data set with Plasma [1] and with Plasma [10] was “Not Active” in each case. Besides, the concentration at 1.5 h in data set [2] and in data set [9] was 13 µM throughout. Also, the solubility result in data set [3] is listed as “Insoluble”; in [4], “soluble”; in [5], “soluble”; in data set [6], “soluble”; in data set [7], “Insoluble”. Also, the Activity in [8] is recorded as 124 nm.
For the molecule `CC(=O)N[C@H]1CNC(=O)c2cc(cn2C)NC(=O)c2cc(cn2C)NC(=O)c2nc(cn2C)NC(=O)c2nc(cn2C)NC(=O)C[C@@H](NC(C)=O)CNC(=O)c2cc(cn2C)NC(=O)c2cc(cn2C)NC(=O)c2cc(cn2C)NC(=O)c2cc(cn2C)NC(=O)C1`, the solubility result in data set [7] was “Insoluble”. The Activity in data set [8] is recorded as 182 nm.
For `CN(CCCNC(=O)c1cccc(C(=O)O)c1)CCCNC(=O)c1cc(NC(=O)c2cc(NC(=O)c3cc(NC(=O)c4nc(NC(=O)[C@H](N)CCNC(=O)c5cc(NC(=O)c6cc(NC(=O)c7cc(NC(=O)c8nccn8C)cn7C)cn6C)cn5C)cn4C)cn3C)cn2C)cn1C`, in that order: “Insoluble” and 182 nm.
In the case of `CN(CCCNC(=O)c1cccc(C(=O)O)c1)CCCNC(=O)c1cc(NC(=O)c2cc(NC(=O)c3cc(NC(=O)c4cc(NC(=O)C[C@@H](N)CNC(=O)c5cc(NC(=O)c6cc(NC(=O)c7nc(NC(=O)c8nccn8C)cn7C)cn6C)cn5C)cn4C)cn3C)cn2C)cn1C`, the solubility entry is reported as “soluble” in data set [6] and “Insoluble” in data set [7]. For the same molecule, the Activity in [8] is given as 108 nm.
On to `Cn1cc2cc1C(=O)NC[C@H](N)CC(=O)Nc1cc(n(C)c1)C(=O)Nc1cc(n(C)c1)C(=O)Nc1cc(n(C)c1)C(=O)Nc1cc(n(C)c1)C(=O)NC[C@H](N)CC(=O)Nc1cn(C)c(n1)C(=O)Nc1cn(C)c(n1)C(=O)Nc1cc(n(C)c1)C(=O)N2`, for which the solubility result in [7] was “Insoluble”. In addition, the Activity in [8] came to 347 nm.
As for `CN(CCCNC(=O)c1cc(NC(=O)c2cc(NC(=O)c3cc(NC(=O)c4nc(NC(=O)C[C@@H](N)CNC(=O)c5cc(NC(=O)c6cc(NC(=O)c7cc(NC(=O)c8nccn8C)cn7C)cn6C)cn5C)cn4C)cn3C)cn2C)cn1C)CCCNC(=S)Nc1ccc(-c2c3ccc(=O)cc-3oc3cc(O)ccc23)c(C(=O)O)c1`, the Activity in [11] was found to be 294 nm.
As to `CN(CCCNC(=O)c1cccc(C(=O)O)c1)CCCNC(=O)c1cc(NC(=O)c2cc(NC(=O)c3cc(NC(=O)c4nc(NC(=O)C[C@@H](N)CNC(=O)c5cc(NC(=O)c6cc(NC(=O)c7cc(NC(=O)c8nccn8C)cn7C)cn6C)cn5C)cn4C)cn3C)cn2C)cn1C`, in data set [7], the solubility result is “Insoluble”. Also, the Activity in data set [8] is 104 nm.
Turning to `CN(CCCNC(=O)c1cccc(C(=O)O)c1)CCCNC(=O)c1cc(NC(=O)c2cc(NC(=O)c3cc(NC(=O)c4cc(NC(=O)C[C@H](CNC(=O)c5cc(NC(=O)c6cc(NC(=O)c7nc(NC(=O)c8nccn8C)cn7C)cn6C)cn5C)NC(=O)c5ccccc5)cn4C)cn3C)cn2C)cn1C`, the solubility result in data set [6] is recorded as “soluble”; in [7], “Insoluble”. For the same molecule, the Activity in data set [8] was found to be 176 nm; in data set [11] it was 123 nm.
Regarding `CN(CCCNC(=O)c1cccc(C(=O)O)c1)CCCNC(=O)c1cc(NC(=O)c2cc(NC(=O)c3cc(NC(=O)c4nc(NC(=O)C[C@H](CNC(=O)c5cc(NC(=O)c6cc(NC(=O)c7cc(NC(=O)c8nccn8C)cn7C)cn6C)cn5C)NC(=O)c5ccccc5)cn4C)cn3C)cn2C)cn1C`, the solubility entry in data set [7] is on record as “Insoluble”. Further, the Activity in data set [8] is given as 127 nm; in data set [11], 87 nm.
In the case of `CN(CCCNC(=O)c1cc(NC(=O)c2cc(NC(=O)c3cc(NC(=O)c4cc(NC(=O)[C@H](N)CCNC(=O)c5cc(NC(=O)c6cc(NC(=O)c7nc(NC(=O)c8nccn8C)cn7C)cn6C)cn5C)cn4C)cn3C)cn2C)cn1C)CCCNC(=S)Nc1ccc(-c2c3ccc(=O)cc-3oc3cc(O)ccc23)c(C(=O)O)c1`, the Drug uptake result in the data set on A549 [12] is listed as “Not Active”; with A549 [14] it was “Active”. In addition, the solubility entry in data set [13] was “Insoluble”.
In the case of `CC(=O)N[C@@H](CNC(=O)c1cc(NC(=O)c2cc(NC(=O)c3cc(NC(=O)c4nccn4C)cn3C)cn2C)cn1C)CC(=O)Nc1cn(C)c(C(=O)Nc2cc(C(=O)Nc3cc(C(=O)Nc4cc(C(=O)NCCCN(C)CCCNC(=O)c5cccc(C(=O)O)c5)n(C)c4)n(C)c3)n(C)c2)n1`, in data set [7], the solubility entry is “Insoluble”. Also, the Activity in data set [8] amounted to 74 nm.
In the case of `CN(CCCNC(=O)c1cc(NC(=O)c2cc(NC(=O)c3cc(NC(=O)c4nc(NC(=O)C[C@H](CNC(=O)c5cc(NC(=O)c6cc(NC(=O)c7cc(NC(=O)c8nccn8C)cn7C)cn6C)cn5C)NC(=O)c5ccccc5)cn4C)cn3C)cn2C)cn1C)CCCNC(=S)Nc1ccc(-c2c3ccc(=O)cc-3oc3cc(O)ccc23)c(C(=O)O)c1`, the Activity in data set [11] stood at 147 nm.
As to `CC(=O)N[C@@H](CNC(=O)c1cc(NC(=O)c2cc(NC(=O)c3nc(NC(=O)c4nccn4C)cn3C)cn2C)cn1C)CC(=O)Nc1cc(C(=O)Nc2cc(C(=O)Nc3cc(C(=O)Nc4cc(C(=O)NCCCN(C)CCCNC(=O)c5cccc(C(=O)O)c5)n(C)c4)n(C)c3)n(C)c2)n(C)c1`, the solubility entry in [6] is given as “soluble”; in data set [7] it was “Insoluble”. The Activity in data set [8] was found to be 100 nm.
On to `Cn1cc2cc1C(=O)NCCCC(=O)Nc1cn(C)c(n1)C(=O)Nc1cn(C)c(n1)C(=O)Nc1cc(n(C)c1)C(=O)Nc1cc(n(C)c1)C(=O)NC[C@H](N)CC(=O)Nc1cc(n(C)c1)C(=O)Nc1cc(n(C)c1)C(=O)Nc1cc(n(C)c1)C(=O)N2`, for which the solubility result in data set [3] is given as “Insoluble”; in [4], “soluble”; in data set [5], “soluble”; in data set [7], “Insoluble”. For the same molecule, in data set [8], the Activity stood at 197 nm.
